The target in test [1] is T1, Adrenergic receptor alpha-1 (Rattus norvegicus, UniProt P15823+P23944+P43140).
T1 sequence (P15823 whole entry): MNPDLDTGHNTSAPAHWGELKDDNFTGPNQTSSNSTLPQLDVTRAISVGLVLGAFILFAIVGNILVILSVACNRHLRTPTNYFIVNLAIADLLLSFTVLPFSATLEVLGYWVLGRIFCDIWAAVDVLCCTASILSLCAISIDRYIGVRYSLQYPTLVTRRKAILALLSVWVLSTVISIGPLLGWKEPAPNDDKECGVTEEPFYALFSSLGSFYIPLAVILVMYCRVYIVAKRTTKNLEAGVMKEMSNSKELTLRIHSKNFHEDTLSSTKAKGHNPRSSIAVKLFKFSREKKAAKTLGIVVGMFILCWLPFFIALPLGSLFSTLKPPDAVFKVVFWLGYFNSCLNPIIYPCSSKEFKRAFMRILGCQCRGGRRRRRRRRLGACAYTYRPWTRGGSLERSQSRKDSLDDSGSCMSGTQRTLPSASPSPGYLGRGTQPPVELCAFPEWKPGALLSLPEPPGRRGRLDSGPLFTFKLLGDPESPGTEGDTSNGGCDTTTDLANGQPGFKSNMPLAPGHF
T1 sequence (P23944 whole entry): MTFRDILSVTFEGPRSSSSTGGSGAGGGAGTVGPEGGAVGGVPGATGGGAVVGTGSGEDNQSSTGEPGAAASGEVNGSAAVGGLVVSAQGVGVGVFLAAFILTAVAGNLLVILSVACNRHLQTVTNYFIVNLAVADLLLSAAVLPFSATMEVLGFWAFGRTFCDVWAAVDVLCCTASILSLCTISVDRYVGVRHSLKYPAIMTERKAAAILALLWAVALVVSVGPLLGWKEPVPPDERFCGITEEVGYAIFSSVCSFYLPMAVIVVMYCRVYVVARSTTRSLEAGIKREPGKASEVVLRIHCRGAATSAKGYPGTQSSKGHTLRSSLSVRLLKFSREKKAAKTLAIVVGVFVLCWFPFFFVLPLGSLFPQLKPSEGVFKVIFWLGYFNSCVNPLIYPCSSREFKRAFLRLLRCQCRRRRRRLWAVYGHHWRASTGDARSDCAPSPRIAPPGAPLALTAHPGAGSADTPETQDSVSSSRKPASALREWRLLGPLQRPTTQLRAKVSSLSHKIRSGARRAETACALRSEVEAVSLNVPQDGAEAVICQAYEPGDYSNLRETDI
T1 sequence (P43140 whole entry): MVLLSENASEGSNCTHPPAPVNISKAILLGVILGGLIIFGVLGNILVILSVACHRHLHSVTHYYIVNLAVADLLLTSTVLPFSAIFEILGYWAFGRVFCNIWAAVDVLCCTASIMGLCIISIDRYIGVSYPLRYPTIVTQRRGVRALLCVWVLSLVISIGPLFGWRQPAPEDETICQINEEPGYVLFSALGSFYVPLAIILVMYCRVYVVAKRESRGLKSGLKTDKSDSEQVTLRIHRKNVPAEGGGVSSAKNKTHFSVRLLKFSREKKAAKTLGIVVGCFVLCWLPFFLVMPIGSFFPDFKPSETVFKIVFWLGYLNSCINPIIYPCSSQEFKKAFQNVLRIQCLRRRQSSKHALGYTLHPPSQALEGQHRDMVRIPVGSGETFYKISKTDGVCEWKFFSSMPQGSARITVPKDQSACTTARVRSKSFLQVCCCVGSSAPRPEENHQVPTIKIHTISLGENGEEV
As to the kind of experiment: Displacement of [3H]prazosin from Alpha-1 adrenergic receptor of whole rat brain membranes. In kind it is cell membranes, Membrane. A digest of the protocol: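 α1 adrenoceptor binding measured as displacement of [3H]prazosin from whole rat brain membranes. Five test-drug concentrations spanning three decades in triplicate, two full curves; IC50 from log concentration-effect curves, logarithmic mean of at least two determinations.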
On the technique in general: Displacement assays read how much labelled ligand stays bound in the presence of the test substance.

Another test deals with D(2) dopamine receptor (Rattus norvegicus, UniProt P61169). As to the kind of experiment: Displacement of [3H]-spiperone from Dopamine receptor D2 from rat striatal membranes. Format: cell membranes, Membrane. In outline:
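[3H]spiperone displacement from rat striatal membranes (D2). Five test-drug concentrations over three decades, in triplicate, two full curves; IC50 from log concentration-effect curves, reported as logarithmic mean of at least two determinations.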

Test [2] has as its target Serotonin 2 (5-HT2) receptor (Rattus norvegicus, UniProt P30994+P08909+P14842). Put plainly: Displacement of [3H]ketanserin from 5-hydroxytryptamine 2 receptor from rat cortical membranes. In kind it is cell membranes, Membrane. A digest of the protocol: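 [3H]ketanserin displacement from rat cortical membranes (5-HT2). Five concentrations across three decades in triplicate, two full curves; IC50 estimated on a log-concentration scale, given as logarithmic mean of at least two determinations.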

For test [3], the system named is Rattus norvegicus. Put plainly: Compound was evaluated for the inhibition of quipazine-induced head twitches after 2 hr (administered subcutaneously); 0.022-0.056. Format: functional. As to conditions: sc.
The subject of test [4] is Rattus norvegicus. Put plainly: Compound was evaluated for the inhibition of quipazine-induced head twitches after 24 hr (administered subcutaneously); 0.014-0.066. Format: functional. Conditions: sc.
The test system of test [5] is Rattus norvegicus. Put plainly: Compound was evaluated for the inhibition of quipazine-induced head twitches after 24 hr (administered perorally); 0.020-0.078. Format: functional. As to conditions: po.
For test [6], the species on record is Mus musculus. Put plainly: Compound was evaluated for the inhibition of isolation-induced aggression at a threshold of 180 seconds; 4.4-13. Format: functional. A digest of the protocol: (§1)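 Isolated male NMRI mice (3 weeks) trained to attack a nonaggressive intruder of the same strain; only mice with attack latency <25 s included. Pretested just before dosing and 2 h after sc test substance; observation maximum 180 s; at least eight mice per dose.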

The species entered for test [7] is Mus musculus. As to the kind of experiment: Compound was evaluated for the inhibition of isolation-induced aggression at a threshold of, 90 seconds; 3.7-9.4. In kind it is functional. In outline: as §1
In test [8] the test system is Rattus norvegicus. Put plainly: Compound was evaluated for the inhibition of pergolide-induced reactions after 2 hr (administered subcutaneously); 1.5-8.9. Format: functional. As to conditions: sc. A digest of the protocol: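 Male Wistar rats with unilateral 6-OHDA lesions; test drug sc 2 h before pergolide (0.05 µmol/kg sc) to induce contralateral circling. Effect of each dose expressed as percent of mean of control sessions 1 week before and 1 week after, per rat; at least four rats per dose; ED50 by log-probit analysis.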

Sequence of D(2) dopamine receptor (P61169 whole entry): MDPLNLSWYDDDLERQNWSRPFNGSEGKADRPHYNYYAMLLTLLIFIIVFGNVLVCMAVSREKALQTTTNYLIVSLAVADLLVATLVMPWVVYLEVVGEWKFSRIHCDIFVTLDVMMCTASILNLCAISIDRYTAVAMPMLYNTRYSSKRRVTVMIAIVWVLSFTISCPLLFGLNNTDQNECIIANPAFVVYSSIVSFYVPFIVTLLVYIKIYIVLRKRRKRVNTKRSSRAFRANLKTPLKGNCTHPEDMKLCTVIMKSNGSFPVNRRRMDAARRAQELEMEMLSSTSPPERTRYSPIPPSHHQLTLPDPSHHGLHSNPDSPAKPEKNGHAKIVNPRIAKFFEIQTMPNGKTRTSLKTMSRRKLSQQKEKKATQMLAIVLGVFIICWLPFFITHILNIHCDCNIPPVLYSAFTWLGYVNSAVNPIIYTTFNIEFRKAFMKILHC

As for `CC(C)N1CCN(CCN2CCC(c3cn(-c4ccccc4)c4cc(Cl)ccc34)CC2)C1=O`, the IC50 in [1] amounted to 39 nM; at D(2) dopamine receptor it was 290 nM; in test [2], 4.5 nM.

For the molecule `O=C1NCCN1CCN1CCC(c2cn(-c3ccc(F)cc3)c3cc(C(F)(F)F)ccc23)CC1`, the IC50 in [1] was 33 nM; at D(2) dopamine receptor it was 260 nM; in [2] it was 1.7 nM.

Regarding `Cc1ccc2c(C3CCN(CCNC(=O)N(C)C)CC3)cn(-c3ccc(F)cc3)c2c1`, the IC50 in test [1] is 22 nM; on D(2) dopamine receptor, 38 nM; in [2], 2.6 nM.

In the case of `Cc1ccc2c(C3CCN(CCN4CCN(C(C)C)C4=O)CC3)cn(-c3cccc(C(F)(F)F)c3)c2c1`, the IC50 in [2] was 150 nM.

For `CC(C)N1CCN(CCN2CCC(c3c[nH]c4cc(Cl)ccc34)CC2)C1=O`, the results for the IC50 (in test [1]; on D(2) dopamine receptor; in test [2]) were 34 nM, 200 nM and 66 nM, respectively.

Regarding `Cc1ccc2c(C3CCN(CCN4CCN(C(C)C)C4=O)CC3)cn(-c3ccccc3F)c2c1`, the IC50 in test [1] is recorded as 370 nM; in test [2] it was 2.5 nM.

`Cc1ccc2c(C3CCN(CCN4CCN(C(C)C)C4=O)CC3)cn(-c3cccc(F)c3)c2c1`: the IC50 came to 670 nM in [1] and 11 nM in test [2].

Consider `CC(C)N1CCN(CCN2CCC(c3cn(-c4ccc(F)cc4)c4cc(F)ccc34)CC2)C1=O`, for which the IC50 in test [1] was 13 nM; at D(2) dopamine receptor, 28 nM; in test [2], 1.3 nM.

For the molecule `CN(C)C(=O)NCCN1CCC(c2cn(-c3ccc(F)cc3)c3cc(Cl)ccc23)CC1`, the results for the IC50 (in [1]; on D(2) dopamine receptor; in [2]) were 29 nM, 27 nM and 1.3 nM, respectively.

In the case of `Cc1c(C2=CCN(CCN3CCNC3=O)CC2)c2ccccc2n1-c1ccc(F)cc1`, the figures for the IC50 (in test [1]; on D(2) dopamine receptor; in test [2]) were 23 nM, 160 nM and 1.1 nM, respectively.

Consider `O=C1NCCN1CCN1CCC(c2cn(-c3ccc(F)cc3)c3cc(Cl)ccc23)CC1`, for which the IC50 in test [1] was found to be 9.6 nM; at D(2) dopamine receptor, 56 nM; in [2], 1.4 nM.

On to `O=C1NCCN1CCN1CCC(c2cn(-c3ccc(F)cc3)c3ccc(Cl)cc23)CC1` [SERTINDOLE], for which the ED50 with Rattus norvegicus [3] amounted to 0.035 µmol/kg; in the test with Rattus norvegicus [4], 0.03 µmol/kg; with Rattus norvegicus [5], 0.039 µmol/kg; in the test filed under Mus musculus [6] it was 7.5 µmol/kg; in the test filed under Mus musculus [7], 5.9 µmol/kg; in the test on Rattus norvegicus [8], 3.7 µmol/kg. This molecule also displayed an IC50 in test [1] of 3.4 nM.

As a reminder, the IC50 is the midpoint of a concentration-inhibition curve. High values mean a need for much substance, low ones inhibition by little substance. In general, ED50 refers to the dose that gives a 50% effect, or the effect in half of the subjects. Low readings indicate greater potency, high ones weaker potency.
